The values below come from ChEMBL document CHEMBL4706664, “Rational drug design of 6-substituted 4-anilino-2-phenylpyrimidines for exploration of novel ABCG2 binding site” (Eur J Med Chem, 2021).

Structures are written as SMILES.

Data set [1] concerns the target T1, Broad substrate specificity ATP-binding cassette transporter ABCG2 (Homo sapiens, UniProt Q9UNQ0).
T1 sequence (Q9UNQ0 whole entry): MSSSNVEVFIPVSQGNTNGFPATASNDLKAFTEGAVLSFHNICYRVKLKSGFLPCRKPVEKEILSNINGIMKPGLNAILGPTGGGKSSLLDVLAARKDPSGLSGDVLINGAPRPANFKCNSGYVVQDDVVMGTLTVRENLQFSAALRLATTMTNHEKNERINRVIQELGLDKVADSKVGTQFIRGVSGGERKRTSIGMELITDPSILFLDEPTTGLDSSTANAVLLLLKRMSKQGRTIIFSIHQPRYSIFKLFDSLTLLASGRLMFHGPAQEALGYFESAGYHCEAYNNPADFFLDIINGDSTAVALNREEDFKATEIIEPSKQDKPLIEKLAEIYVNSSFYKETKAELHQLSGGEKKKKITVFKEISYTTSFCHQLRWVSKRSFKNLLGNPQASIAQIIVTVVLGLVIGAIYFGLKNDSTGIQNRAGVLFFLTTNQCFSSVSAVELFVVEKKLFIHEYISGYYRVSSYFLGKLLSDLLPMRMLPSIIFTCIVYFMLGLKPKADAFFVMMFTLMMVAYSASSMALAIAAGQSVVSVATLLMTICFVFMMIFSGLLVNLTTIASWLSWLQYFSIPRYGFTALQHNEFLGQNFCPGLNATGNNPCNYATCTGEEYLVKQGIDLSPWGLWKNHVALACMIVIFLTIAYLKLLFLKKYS
Briefly: Inhibition of ABCG2 (unknown origin) expressed in MDCK-II cells assessed as reduction in pheophorbide A efflux measured after 2 hrs by flow cytometry. It is filed as cell-based. In short, it runs like this:
(§1)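 Pheophorbide A accumulation in MDCK II BCRP cells, about 45,000 cells/well in Krebs-HEPES buffer pH 7.4. Compound dilutions were prepared at 0.316–100 µM, and 20 µL of 5 µM pheophorbide A was added. Incubated 2 h at 37 °C, 5% CO2. Fluorescence read by flow cytometry (ex 488 nm, em 695/50 nm). IC50 and Imax are mean ± SEM of at least three independent experiments.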
On the technique in general: Flow cytometry measures light scatter and fluorescence of single cells or particles in a stream.

The target of data set [2] is T2, ABCG2 (Homo sapiens, UniProt Q9UNQ0).
T2 sequence (Q9UNQ0 whole entry): T1 sequence (Q9UNQ0 whole entry)
Briefly: Inhibition of ABCG2 (unknown origin) expressed in MDCK-II cells assessed as reduction in pheophorbide A efflux measured after 2 hrs by flow cytometry relative to Ko143. It counts as cell-based. Particulars: MDCK-II cells expressing ABCG2, probe pheophorbide A, read-out: Imax. In outline:
as §1

Data set [3] has as its target ATP-dependent translocase ABCB1 (Homo sapiens, UniProt P08183). As to the kind of experiment: Inhibition of ABCB1 (unknown origin) expressed in human A2780 ADR cells assessed as reduction in calcein AM efflux preincubated for 30 mins followed by calcein AM addition and measured at 60 secs interval for 1 hr by fluorescence assay. It is filed as cell-based. Particulars: read-out: IC50. In outline: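 Calcein AM accumulation in A2780/ADR cells (30,000/well, Krebs-HEPES buffer pH 7.4). Cells preincubated with compound 30 min at 37 °C, 5% CO2. Then 20 µL of 3.125 µM calcein AM added. Fluorescence (ex 485/em 520 nm) read every 60 s for 1 h. […] Screening at 10 µM.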

Data set [4] has as its target ABCB1 (Homo sapiens, UniProt P08183). Briefly: Inhibition of ABCB1 (unknown origin) expressed in human A2780 ADR cells assessed as reduction in calcein AM efflux at 10 uM preincubated for 30 mins followed by calcein AM addition and measured at 60 secs interval for 1 hr by fluorescence assay relative to control. It is filed as cell-based. Particulars: A2780 ADR cells expressing ABCB1, probe calcein AM, time 90 min. In short, it runs like this: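 Calcein AM accumulation in A2780/ADR cells (30,000/well, Krebs-HEPES buffer pH 7.4). Cells preincubated with compound 30 min at 37 °C, 5% CO2. Screening at 10 µM.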

The next data set has as its target ABCC1 (Homo sapiens, UniProt P33527). Briefly: Inhibition of ABCC1 (unknown origin) expressed in human NCI-H69AR cells assessed as reduction in calcein AM efflux at 10 uM preincubated for 30 mins followed by calcein AM addition and measured at 60 secs interval for 1 hr by fluorescence assay relative to control. It is filed as cell-based. Particulars: NCI-H69AR cells expressing ABCC1, probe calcein AM, time 90 min.

A short description of data set [5]: Cytotoxicity against ABCG2 overexpressing MDCK-II cells assessed as reduction in cell viability measured after 72 hrs by MTT assay. It counts as ADME, cell-based, Canis lupus familiaris. Particulars: dog. In outline: (§2)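 MTT cell viability. Compound dilution series prepared in culture medium at 3.16 µM to 1 mM (dilution stock; added 20 µL to 180 µL cells). Seeding per well: MDCK II and MDCK II BCRP 2000, A2780 and A2780/ADR 8000, H69AR 20,000. Incubated 72 h, 37 °C, 5% CO2. MTT 5 mg/mL added for 60 min, formazan dissolved in DMSO, absorbance 570 nm (690 nm background). Medium = 100%, 10% DMSO = 0% viability. GI50 by four-parameter logistic fit. Mean ± SEM of at least three independent experiments.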
For orientation: Tetrazolium dyes change colour on reduction, which living cells bring about.

Data set [6] in a line: Cytotoxicity against wild-type MDCK-II cells assessed as reduction in cell viability measured after 72 hrs by MTT assay. It counts as cell-based, Canis lupus familiaris. The following applies: dog. In short, it runs like this: as §2
Data set [7] has as its system ABCG2. As to the kind of experiment: Therapeutic index, ratio of GI50 for cytotoxicity against ABCG2 overexpressing MDCK-II cells to IC50 for inhibition of ABCG2 (unknown origin) expressed in MDCK-II cells. Particulars: dog.
A short description of data set [8]: Cytotoxicity against ABCB1 over expressing human A2780 ADR cells assessed as reduction in cell viability measured after 72 hrs by MTT assay. It is filed as ADME, cell-based. Particulars: ABCB1 overexpressing A2780 ADR cells. In outline:
as §2

Data set [9] in a line: Cytotoxicity against ABCB1 over expressing human A2780 cells assessed as reduction in cell viability measured after 72 hrs by MTT assay. It counts as ADME, cell-based. The following applies: in the assay text read “human A2780 cells” for “ABCB1 over expressing human A2780 cells”. In outline:
as §2

A short description of data set [10]: Cytotoxicity against ABCC1 over expressing human NCI-H69AR cells assessed as reduction in cell viability measured after 72 hrs by MTT assay. It is filed as ADME, cell-based. The following applies: ABCC1 overexpressing NCI-H69AR cells. In short, it runs like this:
as §2

A short description of data set [11]: Cytotoxicity against human A2780 cells assessed as reduction in cell viability measured after 72 hrs by MTT assay.
The test system of data set [12] is ABCB1. Briefly: Therapeutic index, ratio of GI50 for cytotoxicity against ABCB1 over expressing human A2780 ADR cells to IC50 for inhibition of ABCB1 (unknown origin) expressed in human A2780 ADR cells. Particulars: ABCB1 overexpressing A2780 ADR cells.

ABCB1 (Homo sapiens, UniProt P08183), sequence (P08183 whole entry): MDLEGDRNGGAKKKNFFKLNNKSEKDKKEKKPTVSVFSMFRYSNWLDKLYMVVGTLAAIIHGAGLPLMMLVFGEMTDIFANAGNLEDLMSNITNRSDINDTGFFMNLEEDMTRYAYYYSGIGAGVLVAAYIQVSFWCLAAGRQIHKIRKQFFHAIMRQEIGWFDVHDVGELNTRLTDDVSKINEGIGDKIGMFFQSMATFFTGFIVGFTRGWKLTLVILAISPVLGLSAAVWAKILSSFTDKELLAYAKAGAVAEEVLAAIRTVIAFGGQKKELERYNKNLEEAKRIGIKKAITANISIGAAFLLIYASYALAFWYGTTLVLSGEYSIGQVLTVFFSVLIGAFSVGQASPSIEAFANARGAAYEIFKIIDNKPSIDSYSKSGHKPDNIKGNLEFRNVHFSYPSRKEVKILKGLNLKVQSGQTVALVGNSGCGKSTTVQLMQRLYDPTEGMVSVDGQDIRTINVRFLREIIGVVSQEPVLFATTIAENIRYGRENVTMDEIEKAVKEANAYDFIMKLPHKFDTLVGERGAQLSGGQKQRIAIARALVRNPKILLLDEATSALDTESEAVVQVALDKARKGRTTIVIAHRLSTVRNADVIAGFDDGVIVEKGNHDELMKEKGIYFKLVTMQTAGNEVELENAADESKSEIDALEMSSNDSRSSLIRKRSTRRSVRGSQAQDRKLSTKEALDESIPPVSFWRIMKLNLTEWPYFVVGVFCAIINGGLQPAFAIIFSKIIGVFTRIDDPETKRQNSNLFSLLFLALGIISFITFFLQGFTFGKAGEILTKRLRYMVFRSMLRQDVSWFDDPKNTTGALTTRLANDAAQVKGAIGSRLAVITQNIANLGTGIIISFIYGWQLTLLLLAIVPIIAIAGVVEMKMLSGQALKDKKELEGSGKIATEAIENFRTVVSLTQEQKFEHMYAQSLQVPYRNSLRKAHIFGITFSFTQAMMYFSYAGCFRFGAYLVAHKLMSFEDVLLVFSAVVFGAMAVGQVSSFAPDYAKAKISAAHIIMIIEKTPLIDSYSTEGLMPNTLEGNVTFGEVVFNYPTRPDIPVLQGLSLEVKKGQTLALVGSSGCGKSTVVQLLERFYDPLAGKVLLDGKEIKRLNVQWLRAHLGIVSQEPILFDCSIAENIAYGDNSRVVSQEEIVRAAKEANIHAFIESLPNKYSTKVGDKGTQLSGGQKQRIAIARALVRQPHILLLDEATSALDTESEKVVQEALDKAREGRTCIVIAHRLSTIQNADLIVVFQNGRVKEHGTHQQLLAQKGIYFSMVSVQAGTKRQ
ATP-dependent translocase ABCB1, sequence (P08183 whole entry): as above
ABCC1, sequence (P33527 whole entry): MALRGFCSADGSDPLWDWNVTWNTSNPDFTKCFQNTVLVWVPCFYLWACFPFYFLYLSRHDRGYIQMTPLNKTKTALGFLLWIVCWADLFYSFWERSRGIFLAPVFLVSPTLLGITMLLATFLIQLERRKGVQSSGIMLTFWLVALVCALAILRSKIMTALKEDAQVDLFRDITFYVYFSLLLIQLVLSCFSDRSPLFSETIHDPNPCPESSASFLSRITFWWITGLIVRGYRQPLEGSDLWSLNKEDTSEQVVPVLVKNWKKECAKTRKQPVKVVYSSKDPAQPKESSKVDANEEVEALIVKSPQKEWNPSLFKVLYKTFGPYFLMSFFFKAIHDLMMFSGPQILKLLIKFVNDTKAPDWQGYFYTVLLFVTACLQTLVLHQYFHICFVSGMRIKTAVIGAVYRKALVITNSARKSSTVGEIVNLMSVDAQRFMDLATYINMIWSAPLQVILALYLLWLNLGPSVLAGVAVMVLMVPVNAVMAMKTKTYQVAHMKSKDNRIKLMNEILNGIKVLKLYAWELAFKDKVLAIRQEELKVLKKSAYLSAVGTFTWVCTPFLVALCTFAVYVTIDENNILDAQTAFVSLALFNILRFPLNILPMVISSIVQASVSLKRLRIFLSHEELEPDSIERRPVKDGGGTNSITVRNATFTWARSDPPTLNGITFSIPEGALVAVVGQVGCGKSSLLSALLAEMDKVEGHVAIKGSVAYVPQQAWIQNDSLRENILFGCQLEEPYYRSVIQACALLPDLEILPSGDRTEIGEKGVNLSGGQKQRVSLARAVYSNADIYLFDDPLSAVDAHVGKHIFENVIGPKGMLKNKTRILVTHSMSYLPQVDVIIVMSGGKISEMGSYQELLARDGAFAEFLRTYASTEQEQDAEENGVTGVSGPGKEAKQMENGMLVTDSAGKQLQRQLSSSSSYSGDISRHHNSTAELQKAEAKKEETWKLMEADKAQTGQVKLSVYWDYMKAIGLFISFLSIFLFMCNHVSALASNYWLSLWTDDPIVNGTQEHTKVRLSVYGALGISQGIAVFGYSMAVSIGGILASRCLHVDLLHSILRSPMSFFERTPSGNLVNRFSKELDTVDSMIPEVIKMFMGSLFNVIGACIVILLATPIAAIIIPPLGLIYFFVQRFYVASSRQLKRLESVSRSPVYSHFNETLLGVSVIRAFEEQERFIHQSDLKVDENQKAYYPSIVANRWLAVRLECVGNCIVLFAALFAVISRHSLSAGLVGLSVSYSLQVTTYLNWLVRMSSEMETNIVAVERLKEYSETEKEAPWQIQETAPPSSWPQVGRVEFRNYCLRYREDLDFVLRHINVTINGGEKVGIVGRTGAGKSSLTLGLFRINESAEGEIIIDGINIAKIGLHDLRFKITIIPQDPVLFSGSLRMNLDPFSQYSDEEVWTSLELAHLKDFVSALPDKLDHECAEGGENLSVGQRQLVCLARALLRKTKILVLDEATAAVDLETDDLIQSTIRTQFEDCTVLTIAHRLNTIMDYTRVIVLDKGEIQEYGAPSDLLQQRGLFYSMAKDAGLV

By IC50 is commonly meant the point on the concentration scale where inhibition reaches its midpoint. The inhibition is the drop in the measured response relative to a control, in per cent. Broadly, the GI50 is the concentration that inhibits growth by half. In the case of `N#Cc1ccc(Nc2cc(NCc3cccnc3)nc(-c3ccccc3)n2)cc1`, the 50% inhibitory concentration (IC50) in [1] was 0.373 µM; in data set [3], 5.41 µM. Moreover, the Emax at 2 h on ABCG2 [2] worked out at 91%. Also, the inhibition at 1 h, 10 µM on ABCB1 [4] and on ABCC1 was greater than 20% throughout. Moreover, the GI50 at 72 h stood at 5.54 µM in data set [5] and 7.47 µM in data set [6]. Further, in the data set on ABCG2 [7], the selectivity ratio is 14.9.

For the compound `N#Cc1ccc(Nc2cc(Nc3ccc(O)cc3)nc(-c3ccccc3)n2)cc1`, the IC50 was 0.387 µM in data set [1] and 4.54 µM in data set [3]. Also, the Emax at 2 h at ABCG2 [2] stood at 76%. The inhibition at 1 h, 10 µM at ABCB1 [4] and on ABCC1 was greater than 20% throughout. Moreover, the GI50 at 72 h in data set [5] turned out to be 5.15 µM; in data set [6], 5.3 µM; in data set [8], 9.21 µM; in data set [9], 8.02 µM; in data set [10] it was 13.7 µM.

Take `N#Cc1ccc(Nc2cc(Nc3cccc(O)c3)nc(-c3ccccc3)n2)cc1`: the IC50 in data set [1] is 0.608 µM; in data set [3], 3.52 µM. The Emax at 2 h at ABCG2 [2] amounted to 66%. The inhibition at 1 h, 10 µM at ABCB1 [4] and at ABCC1 was greater than 20% throughout. In addition, the GI50 at 72 h in data set [5] was determined as 5.12 µM; in data set [6], 5.24 µM; in data set [8], 5.91 µM; in data set [9] it was 3.55 µM; in data set [10], 11 µM.

Regarding `CC(C)Nc1cc(Nc2ccc(C#N)cc2)nc(-c2ccccc2)n1`, the values for the half-inhibitory concentration (IC50) in data set [1] and in [3] were 0.763 µM and 6.42 µM, respectively. Besides, the Emax at 2 h on ABCG2 [2] amounted to 101%. Also, the inhibition at 1 h, 10 µM at ABCB1 [4] and on ABCC1 was greater than 20% each time. Further, the GI50 at 72 h was 5.06 µM in [5]; 5.58 µM in [6]; 8.09 µM in [8]; 21.4 µM in [10]; 13.3 µM in data set [11].

For the compound `N#Cc1ccc(Nc2cc(Nc3ccccc3O)nc(-c3ccccc3)n2)cc1`, the 50% inhibitory concentration (IC50) in data set [1] is 0.223 µM; in data set [3] it was 2.98 µM. Moreover, on ABCG2 [2], the Emax at 2 h was 86%. In addition, on ABCB1 [4], the inhibition at 1 h, 10 µM is greater than 20%. In addition, the GI50 at 72 h in [5] worked out at 4.61 µM; in data set [6], 4.23 µM; in [8], 9.96 µM; in [9], 9.07 µM. In addition, the selectivity ratio in the data set on ABCG2 [7] is 20.7; with ABCB1 [12] it was 3.34.

Turning to `CCCNc1cc(Nc2ccc(C#N)cc2)nc(-c2ccccc2)n1`, the IC50 in data set [1] was 0.293 µM; in data set [3], 5.9 µM. Further, the Emax at 2 h at ABCG2 [2] stood at 89%. Moreover, the inhibition at 1 h, 10 µM at ABCB1 [4] and on ABCC1 was greater than 20% in each case. Moreover, the 50% growth inhibitory concentration (GI50) at 72 h in data set [5] was found to be 6.56 µM; in data set [6], 8.34 µM; in data set [8] it was 12.3 µM; in data set [10] it was 23 µM; in [11], 15.1 µM.
